The text below walks through data of ChEMBL document CHEMBL4765376, “Discovery of an Orally Available Diazabicyclooctane Inhibitor (ETX0282) of Class A, C, and D Serine β-Lactamases” (J Med Chem, 2020).

≈ marks a conversion by molar mass, not a printed value. Calls of active or inactive are those of the source.

By half-life is commonly meant the time needed for the level to fall by half in the phase considered. One may read the bioavailability as dose-corrected exposure relative to a reference, in per cent. A low value points to poor availability. Broadly, the MIC is the lowest concentration that inhibits growth of the organism.

A short description of series [1]: Metabolic stability in human intestinal S9 fraction assessed as half-life at 10 uM up to 60 mins by LC/MS/MS analysis. Format: ADME, subcellular, Intestine. The method in brief:
(§1)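 S9 fraction at 0.8 mg/mL protein in 100 mM potassium phosphate pH 7.4, preincubated 5 min at 37 °C, then compound added at 10 μM final. Aliquots taken at 0, 2, 5, 10, 20, 40 and 60 min, quenched in acetonitrile with internal standard, and prodrug measured by LC/MS/MS. First-order half-life taken from the log-linear depletion slope.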

Series [2] in a line: Metabolic stability in rat intestinal S9 fraction assessed as half-life at 10 uM up to 60 mins by LC/MS/MS analysis. Format: ADME, subcellular, Intestine. The procedure, abridged: as §1
Series [3] can be described thus: Stability of compound in phosphate buffer assessed as half-life at pH 7.4. The series is classed as physicochemical. The method in brief: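 Compound at 10 μM in potassium phosphate buffer pH 7.4 at 37 °C without S9. Sampled at 0 to 60 min and measured by LC/MS/MS. Half-life from the first-order log-linear depletion slope.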
The nature of series [4]: Metabolic stability in human liver S9 fraction assessed as half-life at 10 uM up to 60 mins by LC/MS/MS analysis. Format: ADME, subcellular. The method in brief: as §1
Series [5] is described as follows: Metabolic stability in rat liver S9 fraction assessed as half-life at 10 uM up to 60 mins by LC/MS/MS analysis. Format: ADME, subcellular. The method in brief:
as §1

Series [6] is described as follows: Oral bioavailability in Sprague-Dawley rat at 10 mg/kg by LC/MS/MS analysis. As to conditions: in vivo. The series is classed as ADME, organism-based. The method in brief: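 Jugular vein-cannulated male Sprague Dawley rats (180–200 g, n = 3/route). Intravenous arm: active acid at 10 mg/kg in 0.9% saline, plasma sampled 0.08–8 h. Oral arm: prodrug at a dose equivalent to 10 mg/kg acid in 25:75 PEG 400/WFI, plasma sampled 0.25–24 h. Levels by LC/MS/MS; F = (AUCpo/AUCiv) × 100.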

Series [7] has as its system Klebsiella pneumoniae. Briefly: Antibacterial activity against Klebsiella pneumoniae ARC561 assessed as reduction in bacterial growth by CLSI based broth dilution method. Format: functional. The method in brief: (§2)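 Broth microdilution in CAMHB following CLSI.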
The subject of series [8] is Klebsiella pneumoniae. Briefly: Antibacterial activity against Klebsiella pneumoniae ARC 6088 carbapenem-resistant clinical isolates assessed as reduction in bacterial growth by CLSI based broth dilution method. Format: functional. The method in brief: (§3)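 Broth microdilution per CLSI in cation-adjusted Mueller–Hinton broth against drug-resistant clinical isolates; MIC read as the lowest concentration preventing bacterial growth.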

In series [9] the test system is Klebsiella pneumoniae. Briefly: Antibacterial activity against Klebsiella pneumoniae ARC 6098 drug resistant clinical isolates assessed as reduction in bacterial growth by CLSI based broth dilution method. The series is classed as functional. The procedure, abridged:
as §3

Another series deals with Klebsiella oxytoca. Briefly: Antibacterial activity against Klebsiella oxytoca ARC 5389 carbapenem resistant clinical isolates assessed as reduction in bacterial growth by CLSI based broth dilution method. Format: functional. The method in brief: as §3
Background: Broth dilution looks for growth in wells or tubes with falling amounts of substance.

For the next series, the system named is Citrobacter freundii. Briefly: Antibacterial activity against Citrobacter freundii ARC 3518 carbapenem resistant clinical isolates assessed as reduction in bacterial growth by CLSI based broth dilution method. Format: functional. The method in brief:
as §3

In series [10] the test system is Klebsiella pneumoniae. The series can be described thus: Antibacterial activity against Klebsiella pneumoniae ARC 6107 carbapenem resistant clinical isolates assessed as reduction in bacterial growth by CLSI based broth dilution method. The series is classed as functional. The method in brief: as §3
Series [11] concerns Escherichia coli. The series can be described thus: In vivo antibacterial activity against multidrug-resistant Escherichia coli ARC 2687 infected in CD-1 mouse model of neutropenic thigh infection assessed as colony forming unit at 50 mg/kg, po administered at 6 hrs interval. Format: functional, organism-based. The procedure, abridged: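 Female CD-1 mice (20–22 g, 3/arm) made neutropenic with ip cyclophosphamide, 150 mg/kg on day −4 and 100 mg/kg on day −1. Each thigh received an im inoculum of 5.5 × 10^6–1.6 × 10^7 CFU from saline suspension (OD625 0.1, diluted). Dosing began 2 h post-infection, q6h. Oral agents were given in 0.5% HPMC/0.1% Tween 80; meropenem was given sc in water. Thighs were taken at 24 h, homogenized and plated on TSA (35 °C overnight) for CFU counts.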

Series [12] deals with Enterobacter cloacae. The series can be described thus: Antibacterial activity against Enterobacter cloacae ARC 6055 drug resistant clinical isolates assessed as reduction in bacterial growth by CLSI based broth dilution method. Format: functional. The procedure, abridged: as §3
Series [13] concerns Klebsiella pneumoniae. Briefly: Antibacterial activity against Klebsiella pneumoniae ARC 6082 drug resistant clinical isolates assessed as reduction in bacterial growth by CLSI based broth dilution method. The series is classed as functional. The procedure, abridged: as §3
In series [14] the test system is Escherichia coli. Briefly: Antibacterial activity against Escherichia coli ARC3627 assessed as reduction in bacterial growth by CLSI based broth dilution method. Format: functional. The procedure, abridged:
as §2

The subject of series [15] is Enterobacter cloacae. The series can be described thus: Antibacterial activity against Enterobacter cloacae ARC 6049 drug resistant clinical isolates assessed as reduction in bacterial growth by CLSI based broth dilution method. The series is classed as functional. The procedure, abridged:
as §3

Consider `CCOC(=O)[C@H](F)ON1C(=O)N2C[C@H]1C=C(C)[C@H]2C(=O)NCCS(N)(=O)=O`, for which the half-life at 10 µM in [1] turned out to be 22 min; in series [2], 20 min; in series [4] it was 9.9 min; in [5], 10 min. In addition, in [3], the half-life came out at 26 min. Further, in [6], the bioavailability is 4%.
As for `COCC1=C(C(=O)O)N2C(=O)[C@@H](NC(=O)/C(=N\OC)c3csc(N)n3)[C@H]2SC1` [CEFPODOXIME], the minimal inhibitory concentration (MIC) with Klebsiella pneumoniae [7] is 32 µg/mL (≈ 74.9 µM); with Klebsiella pneumoniae [8] it was above 64 µg/mL; in the series on Klebsiella pneumoniae [9] it was above 64 µg/mL; with Klebsiella oxytoca, above 64 µg/mL; in the series with Citrobacter freundii, above 64 µg/mL; in the series on Klebsiella pneumoniae [10], above 64 µg/mL. The MIC in the series with Enterobacter cloacae [12], in the series on Klebsiella pneumoniae [13], in the series with Escherichia coli [14] and with Enterobacter cloacae [15] was above 64 µg/mL each time. Also, in the series on Escherichia coli [11], the outcome was inactive.
